Columns and labels:
[1] = biological target: T1, Lysine-specific demethylase 2A (Homo sapiens) (UniProt Q9Y2K7); assay: Inhibition of human N-terminal FLAG/Avi-tagged KDM2A (2 to 700 residues) expressed in baculovirus infected Sf9 insect cells at 50 uM using H3(21-44)-K36(Me2)-GK(Biotin)/2-OG as substrate measured after 1 hr by Alphalisa assay relative to control
T1 sequence (whole entry): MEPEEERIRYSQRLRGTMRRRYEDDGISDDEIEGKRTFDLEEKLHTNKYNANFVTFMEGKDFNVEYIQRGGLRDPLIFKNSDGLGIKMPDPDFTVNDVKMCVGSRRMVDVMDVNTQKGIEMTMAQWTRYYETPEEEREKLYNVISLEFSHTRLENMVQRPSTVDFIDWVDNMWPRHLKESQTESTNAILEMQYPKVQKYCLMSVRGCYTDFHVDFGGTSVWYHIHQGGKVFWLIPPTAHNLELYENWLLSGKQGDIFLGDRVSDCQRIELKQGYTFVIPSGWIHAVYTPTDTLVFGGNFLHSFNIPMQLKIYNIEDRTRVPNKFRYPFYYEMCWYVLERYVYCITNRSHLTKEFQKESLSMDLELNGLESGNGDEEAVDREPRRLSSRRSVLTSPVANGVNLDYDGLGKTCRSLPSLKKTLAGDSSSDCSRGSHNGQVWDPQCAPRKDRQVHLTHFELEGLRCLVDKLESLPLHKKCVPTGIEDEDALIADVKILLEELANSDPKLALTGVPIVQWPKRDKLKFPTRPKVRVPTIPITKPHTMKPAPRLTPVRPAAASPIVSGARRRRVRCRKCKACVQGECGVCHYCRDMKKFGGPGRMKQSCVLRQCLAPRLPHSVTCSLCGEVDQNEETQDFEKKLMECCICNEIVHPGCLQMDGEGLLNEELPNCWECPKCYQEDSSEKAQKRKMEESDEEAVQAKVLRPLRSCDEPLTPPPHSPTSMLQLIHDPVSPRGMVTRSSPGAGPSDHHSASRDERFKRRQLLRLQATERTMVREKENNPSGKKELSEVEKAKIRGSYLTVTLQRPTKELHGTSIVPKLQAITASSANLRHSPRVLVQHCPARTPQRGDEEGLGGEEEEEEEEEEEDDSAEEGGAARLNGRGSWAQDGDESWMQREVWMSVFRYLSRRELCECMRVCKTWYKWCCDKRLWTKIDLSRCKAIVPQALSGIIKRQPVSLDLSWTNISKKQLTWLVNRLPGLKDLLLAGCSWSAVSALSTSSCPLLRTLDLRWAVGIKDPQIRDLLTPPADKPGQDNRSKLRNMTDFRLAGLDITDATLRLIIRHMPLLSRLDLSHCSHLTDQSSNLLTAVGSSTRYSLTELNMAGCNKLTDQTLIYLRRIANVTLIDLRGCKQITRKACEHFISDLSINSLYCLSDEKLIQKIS
Outline: (§1)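 AlphaLISA demethylase assay in 50 mM HEPES pH 7.5, 0.1% BSA, 0.01% Tween 20 with DMSO. Enzyme and inhibitor combined, then peptide plus 2-OG (50 µM), Fe(II) (5 µM) and ascorbate (100 µM) in the added mix; 1 h at room temperature with shaking.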

[2] = biological target: Lysine-specific demethylase 5A (Homo sapiens, UniProt P29375); assay: Inhibition of KDM5A in human A549 cells assessed as increase in H3K4me3 levels after 48 hrs by Western blot analysis; assay type: cell-based
Lysine-specific demethylase 5A, sequence (P29375 whole entry): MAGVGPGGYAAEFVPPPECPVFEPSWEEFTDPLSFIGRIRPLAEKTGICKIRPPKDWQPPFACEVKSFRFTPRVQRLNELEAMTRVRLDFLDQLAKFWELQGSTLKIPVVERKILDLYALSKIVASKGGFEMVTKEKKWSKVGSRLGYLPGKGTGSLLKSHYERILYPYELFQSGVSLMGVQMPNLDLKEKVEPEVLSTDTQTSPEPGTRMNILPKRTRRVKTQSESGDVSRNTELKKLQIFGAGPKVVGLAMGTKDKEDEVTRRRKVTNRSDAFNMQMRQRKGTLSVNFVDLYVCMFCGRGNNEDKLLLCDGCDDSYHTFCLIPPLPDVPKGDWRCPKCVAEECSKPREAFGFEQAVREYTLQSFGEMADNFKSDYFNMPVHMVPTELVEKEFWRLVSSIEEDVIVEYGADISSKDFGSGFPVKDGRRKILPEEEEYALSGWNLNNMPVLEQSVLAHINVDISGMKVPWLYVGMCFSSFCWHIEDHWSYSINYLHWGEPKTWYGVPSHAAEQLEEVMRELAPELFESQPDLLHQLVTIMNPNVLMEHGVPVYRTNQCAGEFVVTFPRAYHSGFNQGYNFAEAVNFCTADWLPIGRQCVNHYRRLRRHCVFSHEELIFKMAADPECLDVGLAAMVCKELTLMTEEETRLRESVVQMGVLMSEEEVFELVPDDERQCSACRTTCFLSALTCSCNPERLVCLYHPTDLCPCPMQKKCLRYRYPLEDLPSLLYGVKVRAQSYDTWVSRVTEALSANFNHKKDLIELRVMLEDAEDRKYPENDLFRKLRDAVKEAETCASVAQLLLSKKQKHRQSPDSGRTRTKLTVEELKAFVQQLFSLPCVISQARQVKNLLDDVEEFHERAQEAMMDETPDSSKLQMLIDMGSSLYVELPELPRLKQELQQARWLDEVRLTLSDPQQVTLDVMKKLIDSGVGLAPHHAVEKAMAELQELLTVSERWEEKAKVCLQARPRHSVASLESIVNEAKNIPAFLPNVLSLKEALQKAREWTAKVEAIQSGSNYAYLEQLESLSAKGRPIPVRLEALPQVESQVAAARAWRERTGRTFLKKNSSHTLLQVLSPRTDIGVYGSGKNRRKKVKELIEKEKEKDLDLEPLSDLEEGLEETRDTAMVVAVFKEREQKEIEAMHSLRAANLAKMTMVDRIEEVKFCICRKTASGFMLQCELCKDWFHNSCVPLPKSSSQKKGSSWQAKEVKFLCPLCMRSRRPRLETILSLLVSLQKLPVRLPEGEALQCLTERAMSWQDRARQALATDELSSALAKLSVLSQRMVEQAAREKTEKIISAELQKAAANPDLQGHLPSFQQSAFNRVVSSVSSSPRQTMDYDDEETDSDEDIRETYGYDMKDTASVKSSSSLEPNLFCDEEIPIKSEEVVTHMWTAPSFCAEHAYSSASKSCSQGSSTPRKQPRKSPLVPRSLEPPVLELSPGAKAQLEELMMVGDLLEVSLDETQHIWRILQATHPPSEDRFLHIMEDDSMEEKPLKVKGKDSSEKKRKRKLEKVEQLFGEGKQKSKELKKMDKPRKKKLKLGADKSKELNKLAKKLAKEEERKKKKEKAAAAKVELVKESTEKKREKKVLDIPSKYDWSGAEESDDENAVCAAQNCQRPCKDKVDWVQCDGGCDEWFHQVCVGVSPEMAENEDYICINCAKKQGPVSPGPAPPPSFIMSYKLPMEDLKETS
Outline: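 A549 cells (5 × 10^5 per 2 mL well, RPMI1640 with 10% heat-inactivated FBS) exposed 48 h to compounds at 1, 5 or 25 µM. SDS lysates normalised by BCA, separated on 5-20% SDS-PAGE, blotted to PVDF, blocked in 5% milk/TBS-T, probed for H3K4me3, H3K9me3, H3K27me3 and total H3, detected by HRP chemiluminescence.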

[3] = biological target: T2, Lysine-specific demethylase 3A (Homo sapiens) (UniProt Q9Y4C1); assay: Inhibition of human N-terminal FLAG-tagged KDM3A (2 to 1321 residues) expressed in baculovirus infected Sf9 insect cells at 50 uM using H3(1-21)K9(Me1)-GGK(Biotin)/2-OG as substrate measured after 1 hr by Alphalisa assay relative to control; outline: as §1
T2 sequence (whole entry): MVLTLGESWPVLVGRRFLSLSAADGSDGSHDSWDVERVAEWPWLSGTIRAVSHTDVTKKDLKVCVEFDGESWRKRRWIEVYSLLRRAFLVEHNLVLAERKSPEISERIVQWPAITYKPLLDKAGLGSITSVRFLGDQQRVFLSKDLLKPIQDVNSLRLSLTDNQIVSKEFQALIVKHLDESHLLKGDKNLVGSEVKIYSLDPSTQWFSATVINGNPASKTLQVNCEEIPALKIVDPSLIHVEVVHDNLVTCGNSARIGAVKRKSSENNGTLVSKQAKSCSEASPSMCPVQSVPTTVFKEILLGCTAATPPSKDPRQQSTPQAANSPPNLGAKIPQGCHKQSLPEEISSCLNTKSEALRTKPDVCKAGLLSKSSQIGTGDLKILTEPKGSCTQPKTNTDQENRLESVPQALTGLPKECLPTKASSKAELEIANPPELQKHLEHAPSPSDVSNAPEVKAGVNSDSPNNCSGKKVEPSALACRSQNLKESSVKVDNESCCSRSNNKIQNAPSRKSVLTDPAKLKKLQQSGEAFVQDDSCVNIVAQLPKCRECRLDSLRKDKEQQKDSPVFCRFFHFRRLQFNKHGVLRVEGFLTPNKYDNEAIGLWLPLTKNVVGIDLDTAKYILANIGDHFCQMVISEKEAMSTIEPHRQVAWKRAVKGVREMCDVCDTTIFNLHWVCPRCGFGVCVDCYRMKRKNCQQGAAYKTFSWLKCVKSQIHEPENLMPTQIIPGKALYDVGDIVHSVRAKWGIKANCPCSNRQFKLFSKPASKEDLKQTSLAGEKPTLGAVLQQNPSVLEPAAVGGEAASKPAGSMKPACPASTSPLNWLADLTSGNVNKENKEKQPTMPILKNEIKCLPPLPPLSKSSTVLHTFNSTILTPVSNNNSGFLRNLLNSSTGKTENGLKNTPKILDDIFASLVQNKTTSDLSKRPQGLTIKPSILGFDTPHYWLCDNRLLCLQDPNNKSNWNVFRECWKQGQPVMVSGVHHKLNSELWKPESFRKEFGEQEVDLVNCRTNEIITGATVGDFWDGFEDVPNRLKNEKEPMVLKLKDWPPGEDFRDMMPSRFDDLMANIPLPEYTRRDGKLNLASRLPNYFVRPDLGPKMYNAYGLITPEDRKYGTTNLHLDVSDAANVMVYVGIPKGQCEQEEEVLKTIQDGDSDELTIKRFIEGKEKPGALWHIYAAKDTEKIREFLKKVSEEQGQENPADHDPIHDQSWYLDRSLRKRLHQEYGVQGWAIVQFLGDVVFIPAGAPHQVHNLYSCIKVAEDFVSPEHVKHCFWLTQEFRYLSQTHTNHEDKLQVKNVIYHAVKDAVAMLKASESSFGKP

Structure (SMILES) | inhibition [1] [%] | inhibition [2] | inhibition [3] [%]
CCCCCCN(C)CCc1ccc(-c2[nH]c3c(C#N)cnn3c(=O)c2C(C)C)cc1 | 38.4 | Dose-dependent effect | –
CC(C)c1c(-c2ccccc2)[nH]c2c(C#N)cnn2c1=O | 25.7 | Dose-dependent effect | 31.9
CCCCCN(C)CCCCC(=O)N(O)CCC(=O)O | 51.7 | – | 30.1
CCCCCCN(C)Cc1ccc(-c2[nH]c3c(C#N)cnn3c(=O)c2C(C)C)cc1 | 13.4 | Dose-dependent effect | 61.5
